Reference: ChEMBL document CHEMBL2380222, “Arylsulfonamide pyrimidines as VLA-4 antagonists” (Bioorg Med Chem Lett, 2013)
Each block holds one compound with its values, some of them ahead of it. Activity calls are given as the source filed them. The rule behind the calls is not given here.

How the values were obtained:
[1] = Oral bioavailability in Sprague-Dawley rat; type: ADME, organism-based; details: in vivo
[2] = Plasma concentration in po dosed Sprague-Dawley rat after 12 hrs; type: ADME, organism-based
[3] = AUC in po dosed Sprague-Dawley rat; type: ADME, organism-based; details: plasma
[4] = AUC in iv dosed Sprague-Dawley rat; type: ADME, organism-based; details: plasma
[5] = Inhibition of VLA-4 (unknown origin) binding to VCAM-1 in human Jurkat TM cells after 30 mins by fibronectin mediated cell adhesion assay; type: cell-based
Outline: (§1)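 Calcein-labelled Jurkat TM cells (10^5/well) in Hepes 20 mM, NaCl 140 mM, CaCl2 1 mM, MgCl2 1 mM, 0.3% BSA with activating anti-α4 TS2/16. Cells were preincubated 30 min on wet ice with anti-α5 (5 µg/ml) and a compound dose–response, then bound 35 min at 37 °C, 5% CO2 to human plasma fibronectin-coated wells. Wells were washed 3× and read by fluorescence to give IC50.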

[6] = tested on: Mus musculus; assay: Inhibition of Eos influx in Black/6 mouse acute pulmonary cellular influx model at 1 mg/kg, po bid administered 1hr prior and 12 hrs post ova/alum challenge on day 28 and 29 relative to vehicle-treated control; type: functional
Outline: (§2)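 Female Black/6 mice were sensitized i.p. with ova/alum on day 1, boosted on day 14 and challenged with aerosolized ova and alum on days 28 and 29. Dosing was oral gavage (5 ml/kg) twice daily on days 28–29, 1 h before and 12 h after challenge. Reference anti-α4 antibody PS/2 was given iv at 10 mg/kg, 2 h before the first challenge. Bronchoalveolar lavage eosinophils were counted on day 30 (48 h after the first challenge) as % inhibition.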

[7] = tested on: Mus musculus; assay: Inhibition of Eos influx in Black/6 mouse acute pulmonary cellular influx model at 1 mg/kg, po bid administered 1hr prior and 12 hrs post ova/alum challenge on day 28 and 29 relative to alpha4 antibody PS/2; type: functional; outline: as §2
[8] = target: Integrin alpha-V/beta-1 (Homo sapiens, UniProt P05556+P06756); assay: Inhibition of integrin alphaVbeta1 (unknown origin) binding to mouse OPN-HIS after 30 mins by fibronectin mediated cell adhesion assay; type: protein-complex assay
[9] = tested on: Rattus norvegicus; assay: Antirheumatic activity in Lewis rat collagen induced arthritis model assessed as ankle histology at 3 to 30 mg/kg, po bid for 21 days; type: functional, organism-based
Outline: (§3)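 Female Lewis rats developing type II collagen arthritis were dosed prophylactically by oral gavage, bid, at 3, 10 or 30 mg/kg for 21 days. A separate arm received methotrexate 0.05 mg/kg po qd, alone or combined. Read-outs were ankle caliper measurements as AUC, terminal hind paw weights, body weight and ankle/knee histology. Only animals with definite clinical and histopathologic disease were analysed.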

[10] = tested on: Rattus norvegicus; assay: Antiarthritic activity in Lewis rat collagen induced arthritis model assessed as final paw weight at 3 mg/kg, po bid for 21 days; type: functional, organism-based; parameters: dose 3 mg/kg; outline: as §3
[11] = tested on: Rattus norvegicus; assay: Antirheumatic activity in Lewis rat collagen induced arthritis model assessed as ankle histology at 0.05 mg/kg, po bid for 21 days; type: functional, organism-based; parameters: dose 0.05 mg/kg
[12] = tested on: Rattus norvegicus; assay: Antiarthritic activity in Lewis rat collagen induced arthritis model assessed as final paw weight at 10 to 30 mg/kg, po bid for 21 days; type: functional, organism-based; outline: as §3
[13] = tested on: Cavia porcellus; assay: Antiinflammatory activity in guinea pig at 30 to 300 mg/kg, po bid for 12 days; type: functional, organism-based
Outline: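 Guinea pig EAE: animals were immunized, and only those with established disease (clinical score >0) were randomized at 16–18 days post-immunization. Oral dosing was bid for 12 days at 30 or 300 mg/kg. Natalizumab was given every other day as comparator. The read-out was clinical score over the treatment period.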

[14] = tested on: Rattus norvegicus; assay: Antiarthritic activity in Lewis rat collagen induced arthritis model assessed as inhibition of AUC for ankle swelling at 3 mg/kg, po bid for 21 days; type: functional; details: 504 h, read-out: INH; outline: as §3
[15] = tested on: Rattus norvegicus; assay: Antiarthritic activity in Lewis rat collagen induced arthritis model assessed as AUC for ankle swelling at 10 to 30 mg/kg, po bid for 21 days; type: functional, organism-based; outline: as §3
[16] = tested on: Rattus norvegicus; assay: Antiarthritic activity in Lewis rat collagen induced arthritis model assessed as bone resorbtion at 3 to 30 mg/kg, po bid for 21 days; type: functional, organism-based; outline: as §3
[17] = tested on: Rattus norvegicus; assay: Antiarthritic activity in Lewis rat collagen induced arthritis model assessed as cartilage destruction at 3 to 30 mg/kg, po bid for 21 days; type: functional, organism-based; outline: as §3
[18] = tested on: Rattus norvegicus; assay: Antiarthritic activity in Lewis rat collagen induced arthritis model at 3 to 30 mg/kg, po bid for 21 days; type: functional, organism-based; outline: as §3
[19] = tested on: Mus musculus; assay: Inhibition of Eos influx in Black/6 mouse acute pulmonary cellular influx model at 3 mg/kg, po bid administered 1hr prior and 12 hrs post ova/alum challenge on day 28 and 29 relative to vehicle-treated control; type: functional
Outline: (§4)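 Female Black/6 mice were sensitized i.p. with ova/alum on day 1, boosted on day 14, and challenged with aerosolized ova on days 28 and 29. Compound was given by oral gavage (5 ml/kg) twice daily on days 28–29, 1 h before and 12 h after challenge. BAL was collected on day 30, 48 h after the first challenge. Eosinophil influx was reported as % inhibition against vehicle or against PS/2 (anti-α4, 10 mg/kg iv, 2 h before first challenge).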

[20] = tested on: Mus musculus; assay: Inhibition of Eos influx in Black/6 mouse acute pulmonary cellular influx model at 3 mg/kg, po bid administered 1hr prior and 12 hrs post ova/alum challenge on day 28 and 29 relative to PS/2; type: functional; outline: as §4
[21] = Inhibition of VLA-4 in mouse serum binding to VCAM-1 in human Jurkat TM cells after 30 mins by fibronectin mediated cell adhesion assay; type: cell-based; details: 0.5 h
[22] = Inhibition of VLA-4 in rat serum binding to VCAM-1 in human Jurkat TM cells after 30 mins by fibronectin mediated cell adhesion assay; type: cell-based; details: 0.5 h
Outline: (§5)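 Cells were preincubated 30 min on wet ice with anti-α5 (5 µg/ml) and a compound dose–response, then allowed to bind 35 min at 37 °C, 5% CO2 to human plasma fibronectin-coated wells. Wells were washed 3× and read by fluorescence to give IC50.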

[23] = Inhibition of VLA-4 in human serum binding to VCAM-1 in human Jurkat TM cells after 30 mins by fibronectin mediated cell adhesion assay; type: cell-based; details: 0.5 h; outline: as §5
[24] = Inhibition of VLA-4 binding to VCAM-1 in human Jurkat TM cells after 30 mins by fibronectin mediated cell adhesion assay using BSA; type: cell-based; outline: as §1
[25] = target: Integrin alpha-L/beta-2 (LFA-1) (Homo sapiens, UniProt P05107+P20701); assay: Inhibition of integrin alphaLbeta2 (unknown origin) binding to ICAM in human 8866 cells after 30 mins by ICAM mediated cell adhesion assay
[26] = target: Integrin alpha-5/beta-1 (Homo sapiens, UniProt P05556+P08648); assay: Inhibition of integrin alpha5beta1 (unknown origin) binding to fibronectin in human THP1 cells after 30 mins by fibronectin mediated cell adhesion assay
Sequence of Integrin alpha-5/beta-1 (P05556 21-798 limits assumed): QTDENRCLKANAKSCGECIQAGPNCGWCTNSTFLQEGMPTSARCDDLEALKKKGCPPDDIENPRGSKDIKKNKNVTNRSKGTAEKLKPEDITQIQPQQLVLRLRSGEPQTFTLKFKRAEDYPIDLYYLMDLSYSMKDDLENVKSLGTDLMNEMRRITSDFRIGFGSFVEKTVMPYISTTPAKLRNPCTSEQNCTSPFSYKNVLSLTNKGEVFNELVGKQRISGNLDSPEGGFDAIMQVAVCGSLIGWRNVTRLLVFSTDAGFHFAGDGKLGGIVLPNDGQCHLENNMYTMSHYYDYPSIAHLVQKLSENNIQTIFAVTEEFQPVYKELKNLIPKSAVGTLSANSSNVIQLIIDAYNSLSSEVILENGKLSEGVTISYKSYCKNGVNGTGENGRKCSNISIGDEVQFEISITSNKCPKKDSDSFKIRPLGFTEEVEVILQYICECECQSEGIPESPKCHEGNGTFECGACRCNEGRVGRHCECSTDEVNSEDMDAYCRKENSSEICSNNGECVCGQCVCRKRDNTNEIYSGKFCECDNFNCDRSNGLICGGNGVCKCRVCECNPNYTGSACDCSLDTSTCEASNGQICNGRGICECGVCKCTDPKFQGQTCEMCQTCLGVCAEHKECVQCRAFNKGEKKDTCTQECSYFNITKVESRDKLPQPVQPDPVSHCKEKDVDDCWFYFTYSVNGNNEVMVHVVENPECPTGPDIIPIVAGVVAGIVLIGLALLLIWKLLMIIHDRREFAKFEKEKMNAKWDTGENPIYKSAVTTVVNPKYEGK
Sequence of Integrin alpha-5/beta-1 (P08648 42-894 limits assumed): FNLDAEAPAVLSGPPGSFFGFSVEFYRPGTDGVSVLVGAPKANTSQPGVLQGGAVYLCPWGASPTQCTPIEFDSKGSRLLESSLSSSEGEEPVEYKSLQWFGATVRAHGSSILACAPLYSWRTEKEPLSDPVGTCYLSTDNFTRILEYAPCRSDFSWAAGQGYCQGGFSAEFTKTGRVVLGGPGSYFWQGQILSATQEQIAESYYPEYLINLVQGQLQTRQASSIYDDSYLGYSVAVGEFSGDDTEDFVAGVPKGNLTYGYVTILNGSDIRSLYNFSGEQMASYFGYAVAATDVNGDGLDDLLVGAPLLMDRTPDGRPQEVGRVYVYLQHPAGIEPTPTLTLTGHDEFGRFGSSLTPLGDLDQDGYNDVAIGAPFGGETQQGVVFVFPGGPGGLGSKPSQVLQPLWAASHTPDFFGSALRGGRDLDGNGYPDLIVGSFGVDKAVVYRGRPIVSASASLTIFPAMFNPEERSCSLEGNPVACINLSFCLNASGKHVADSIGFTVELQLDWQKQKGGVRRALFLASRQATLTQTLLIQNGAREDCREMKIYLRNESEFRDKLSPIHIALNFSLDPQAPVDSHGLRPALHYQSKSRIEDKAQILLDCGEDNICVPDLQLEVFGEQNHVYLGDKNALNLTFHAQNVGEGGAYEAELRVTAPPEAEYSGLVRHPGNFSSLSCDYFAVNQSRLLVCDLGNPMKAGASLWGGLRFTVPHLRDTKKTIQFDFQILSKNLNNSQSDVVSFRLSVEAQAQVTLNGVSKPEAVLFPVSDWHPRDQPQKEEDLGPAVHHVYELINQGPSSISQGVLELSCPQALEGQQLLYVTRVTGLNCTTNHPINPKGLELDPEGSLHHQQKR
Sequence of Integrin alpha-5/beta-1 (P08648 895-1049 limits assumed): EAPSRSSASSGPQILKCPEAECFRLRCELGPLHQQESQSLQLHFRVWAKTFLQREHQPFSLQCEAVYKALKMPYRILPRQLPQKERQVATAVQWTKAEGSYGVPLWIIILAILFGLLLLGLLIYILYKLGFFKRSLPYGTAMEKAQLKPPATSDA

Sequence of Integrin alpha-V/beta-1 (P05556 21-798 limits assumed): as the sequence (P05556 21-798 limits assumed) above
Sequence of Integrin alpha-V/beta-1 (P06756 31-889 limits assumed): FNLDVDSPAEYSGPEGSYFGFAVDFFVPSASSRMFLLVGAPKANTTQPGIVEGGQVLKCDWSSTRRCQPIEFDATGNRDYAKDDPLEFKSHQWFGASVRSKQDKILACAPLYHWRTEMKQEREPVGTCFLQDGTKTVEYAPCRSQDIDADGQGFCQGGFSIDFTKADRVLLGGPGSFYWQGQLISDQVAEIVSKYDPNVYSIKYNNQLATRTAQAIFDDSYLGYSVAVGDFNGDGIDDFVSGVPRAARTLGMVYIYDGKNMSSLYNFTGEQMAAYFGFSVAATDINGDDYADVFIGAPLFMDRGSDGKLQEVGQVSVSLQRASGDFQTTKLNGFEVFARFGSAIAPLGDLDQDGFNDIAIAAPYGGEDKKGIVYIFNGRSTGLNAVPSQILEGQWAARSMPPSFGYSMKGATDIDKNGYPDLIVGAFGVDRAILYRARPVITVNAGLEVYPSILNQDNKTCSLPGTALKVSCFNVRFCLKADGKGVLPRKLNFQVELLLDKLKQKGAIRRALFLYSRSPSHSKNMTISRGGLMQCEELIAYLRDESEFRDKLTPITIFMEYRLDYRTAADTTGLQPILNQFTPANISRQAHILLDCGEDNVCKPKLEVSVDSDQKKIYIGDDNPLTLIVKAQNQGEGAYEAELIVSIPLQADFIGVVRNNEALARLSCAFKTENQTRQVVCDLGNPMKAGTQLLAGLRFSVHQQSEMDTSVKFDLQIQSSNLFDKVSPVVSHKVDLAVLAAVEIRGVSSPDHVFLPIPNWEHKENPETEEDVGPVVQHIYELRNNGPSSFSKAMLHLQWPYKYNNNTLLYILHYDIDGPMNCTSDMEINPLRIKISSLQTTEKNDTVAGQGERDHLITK
Sequence of Integrin alpha-V/beta-1 (P06756 891-1048 limits assumed): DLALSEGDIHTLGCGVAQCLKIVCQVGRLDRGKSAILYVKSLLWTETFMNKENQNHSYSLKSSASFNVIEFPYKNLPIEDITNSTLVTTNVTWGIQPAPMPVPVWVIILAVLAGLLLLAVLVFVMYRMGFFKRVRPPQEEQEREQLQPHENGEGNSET
Sequence of Integrin alpha-L/beta-2 (LFA-1) (P20701 whole entry): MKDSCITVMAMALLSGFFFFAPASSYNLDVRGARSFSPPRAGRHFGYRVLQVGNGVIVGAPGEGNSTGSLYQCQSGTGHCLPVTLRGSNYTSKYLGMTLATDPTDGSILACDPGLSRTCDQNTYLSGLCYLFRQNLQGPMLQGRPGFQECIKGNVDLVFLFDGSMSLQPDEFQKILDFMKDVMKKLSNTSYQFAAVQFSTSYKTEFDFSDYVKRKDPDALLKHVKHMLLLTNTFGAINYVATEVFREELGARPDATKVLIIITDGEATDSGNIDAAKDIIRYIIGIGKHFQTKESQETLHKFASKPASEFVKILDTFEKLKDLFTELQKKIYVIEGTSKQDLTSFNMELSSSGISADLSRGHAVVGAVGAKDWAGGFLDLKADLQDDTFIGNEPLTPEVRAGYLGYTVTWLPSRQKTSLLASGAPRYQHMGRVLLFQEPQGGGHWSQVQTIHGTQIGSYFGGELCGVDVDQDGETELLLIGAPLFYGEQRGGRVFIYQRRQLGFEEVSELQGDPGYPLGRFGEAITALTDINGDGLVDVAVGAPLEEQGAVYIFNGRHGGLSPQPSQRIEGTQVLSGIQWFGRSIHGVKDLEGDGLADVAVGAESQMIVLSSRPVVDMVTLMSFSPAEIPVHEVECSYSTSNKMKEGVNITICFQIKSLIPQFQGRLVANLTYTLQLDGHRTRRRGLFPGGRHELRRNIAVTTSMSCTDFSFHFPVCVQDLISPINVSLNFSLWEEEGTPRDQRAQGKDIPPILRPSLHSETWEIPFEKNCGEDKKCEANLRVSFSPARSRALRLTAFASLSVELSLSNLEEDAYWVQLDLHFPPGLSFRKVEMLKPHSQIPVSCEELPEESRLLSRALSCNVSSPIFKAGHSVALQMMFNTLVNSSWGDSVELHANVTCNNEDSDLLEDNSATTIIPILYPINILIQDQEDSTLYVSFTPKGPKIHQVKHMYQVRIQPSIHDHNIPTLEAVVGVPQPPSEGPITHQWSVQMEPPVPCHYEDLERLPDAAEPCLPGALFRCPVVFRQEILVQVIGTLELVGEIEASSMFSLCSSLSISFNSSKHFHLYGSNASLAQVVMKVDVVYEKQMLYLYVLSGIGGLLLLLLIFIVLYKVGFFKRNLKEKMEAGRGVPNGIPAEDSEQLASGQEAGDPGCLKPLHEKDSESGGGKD
Sequence of Integrin alpha-L/beta-2 (LFA-1) (P05107 whole entry): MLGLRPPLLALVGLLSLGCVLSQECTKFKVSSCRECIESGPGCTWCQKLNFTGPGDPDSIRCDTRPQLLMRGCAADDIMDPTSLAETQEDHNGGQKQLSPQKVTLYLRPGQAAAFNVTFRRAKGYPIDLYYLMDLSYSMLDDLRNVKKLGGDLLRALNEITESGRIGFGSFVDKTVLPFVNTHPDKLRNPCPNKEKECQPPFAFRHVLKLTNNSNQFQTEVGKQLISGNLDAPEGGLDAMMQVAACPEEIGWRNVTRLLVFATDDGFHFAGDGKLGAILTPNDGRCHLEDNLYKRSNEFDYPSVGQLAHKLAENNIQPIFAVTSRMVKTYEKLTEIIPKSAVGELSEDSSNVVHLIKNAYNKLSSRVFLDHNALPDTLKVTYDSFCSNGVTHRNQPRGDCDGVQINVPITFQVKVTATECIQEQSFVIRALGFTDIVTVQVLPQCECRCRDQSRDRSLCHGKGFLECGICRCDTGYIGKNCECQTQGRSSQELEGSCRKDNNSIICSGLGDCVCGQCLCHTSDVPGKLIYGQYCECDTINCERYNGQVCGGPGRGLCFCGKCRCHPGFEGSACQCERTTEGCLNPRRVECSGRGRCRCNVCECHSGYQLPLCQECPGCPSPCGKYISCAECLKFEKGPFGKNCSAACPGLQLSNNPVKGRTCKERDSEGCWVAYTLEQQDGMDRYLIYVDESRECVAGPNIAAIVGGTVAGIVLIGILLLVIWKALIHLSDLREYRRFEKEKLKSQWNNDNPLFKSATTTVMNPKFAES

bioavailability [1]: 16% | concentration at 12 h [2]: 10 ng/mL | AUC [3]: 6000 ng·h/mL | AUC [4]: 34000 ng·h/mL | IC50 [5]: 2 nM
Structure (SMILES): CCN(CC)c1ncc(N(CC)S(=O)(=O)c2ccc(F)cc2)c(N[C@@H](Cc2ccc(OC(=O)N3CCC3)cc2)C(=O)O)n1

bioavailability [1]: 46% | concentration at 12 h [2]: 180 ng/mL | AUC [3]: 51000 ng·h/mL | AUC [4]: 111000 ng·h/mL | IC50 [5]: 1 nM
Structure (SMILES): CCN(CC)c1ncc(N(CC)S(=O)(=O)c2ccc(F)cc2)c(N[C@@H](Cc2ccc(OC(=O)N3CCCC3)cc2)C(=O)O)n1

bioavailability [1]: 43% | concentration at 12 h [2]: 450 ng/mL | AUC [3]: 74000 ng·h/mL | AUC [4]: 173000 ng·h/mL | IC50 [5]: 6 nM
Structure (SMILES): CCN(CC)c1ncc(N(C)S(=O)(=O)c2ccc(C)cc2)c(N[C@@H](Cc2ccc(OC(=O)N3CCCC3)cc2)C(=O)O)n1

bioavailability [1]: 17% | concentration at 12 h [2]: 100 ng/mL | AUC [3]: 16000 ng·h/mL | AUC [4]: 90000 ng·h/mL | IC50 [5]: 8 nM
Structure (SMILES): CCN(CC)c1ncc(N(C)S(=O)(=O)c2ccc(F)cc2F)c(N[C@@H](Cc2ccc(OC(=O)N3CCCC3)cc2)C(=O)O)n1

IC50 [8]: 500 nM | IC50 [21]: 36 nM | IC50 [22]: 1900 nM | IC50 [23]: 4600 nM | IC50 [24]: 9 nM | bioavailability [1]: 56% | concentration at 12 h [2]: 1310 ng/mL | AUC [3]: 88000 ng·h/mL | AUC [4]: 156000 ng·h/mL | IC50 [5]: 8 nM | IC50 [25]: > 30000 nM | IC50 [26]: > 30000 nM
Structure (SMILES): C#CCN(c1cnc(N(CC)CC)nc1N[C@@H](Cc1ccc(OC(=O)N2CCCC2)cc1)C(=O)O)S(=O)(=O)c1ccc(F)cc1
inhibition in vivo at 1 mg/kg [6]: 0% | inhibition in vivo at 1 mg/kg [7]: 0% | Activity [9]: Active | Activity [10]: Active | Activity [11]: Active | Activity [12]: Active | Activity [13]: Active | inhibition in vivo at 3 mg/kg [14]: 15% | Activity [15]: Active | Activity [16]: Active | Activity [17]: Active | Activity [18]: Active | inhibition in vivo at 3 mg/kg [19]: 41% | inhibition in vivo at 3 mg/kg [20]: 74%

More lines, now with the values behind:

Structure (SMILES): CCN(CC)c1ncc(N(C(C)C)S(=O)(=O)c2ccc(F)cc2)c(N[C@@H](Cc2ccc(OC(=O)N(C)C)cc2)C(=O)O)n1
IC50 [5]: 5 nM

Structure (SMILES): CCN(CC)c1ncc(N(C(C)C)S(=O)(=O)c2ccc(F)c(F)c2)c(N[C@@H](Cc2ccc(OC(=O)N(C)C)cc2)C(=O)O)n1
IC50 [5]: 7 nM

Structure (SMILES): CCN(CC)c1ncc(N(C(C)C)S(=O)(=O)c2ccc(Cl)cc2)c(N[C@@H](Cc2ccc(OC(=O)N(C)C)cc2)C(=O)O)n1
IC50 [5]: 4 nM

Structure (SMILES): CCN(CC)c1ncc(N(CC)S(=O)(=O)c2ccc(F)cc2)c(N[C@@H](Cc2ccc(OC(=O)N(C)C)cc2)C(=O)O)n1
bioavailability [1]: 44% | concentration at 12 h [2]: 60 ng/mL | AUC [3]: 14000 ng·h/mL | AUC [4]: 32000 ng·h/mL | IC50 [5]: 1 nM

Structure (SMILES): CN(C)C(=O)Oc1ccc(C[C@H](NC(=O)[C@H]2N(S(=O)(=O)c3cnn(C)c3)CSC2(C)C)C(=O)O)cc1
IC50 [5]: 2 nM
